Laboratory results published in ChEMBL document CHEMBL1240512, “Discovery of a potent and selective noncovalent linear inhibitor of the hepatitis C virus NS3 protease (BI 201335)” (J Med Chem, 2010).

What was measured:
[1] = Clearance in rat at 2 mg/kg, iv; assay type: ADME, organism-based; design: dose 2 mg/kg, route intravenous; details: in vivo
Outline: (§1)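 Male Sprague-Dawley rats (275-300 g), fasted overnight with 10% dextrose water access, given 2 mg/kg intravenously. Blood drawn via right carotid cannula at 5 min and 0.25-8 h; plasma pooled from three animals per time point, solid-phase extraction, LC-MS measurement; parameters from noncompartmental analysis.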

[2] = AUC (0 to infinity) in rat at 5 mg/kg, po; assay type: ADME, organism-based; design: time infinity, dose 5 mg/kg, route oral; details: plasma
Outline: (§2)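 Male Sprague-Dawley rats (275-300 g), fasted overnight with 10% dextrose in water; single oral gavage 5 mg/kg in 0.5% Methocel/0.3% Tween-80 (10 mL/kg). Carotid cannula sampling at 0-8 h; plasma pooled from three rats per time point, solid-phase extracted, LC-MS quantified; noncompartmental analysis. F derived using the 2 mg/kg iv arm.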

[3] = Half life in rat at 2 mg/kg, iv; assay type: ADME, organism-based; design: dose 2 mg/kg, route intravenous; details: in vivo; outline: as §1
[4] = Oral bioavailability in rat at 5 mg/kg; assay type: ADME, organism-based; details: in vivo; outline: as §2
[5] = Cmax in rat at 5 mg/kg, po; assay type: ADME, organism-based; design: dose 5 mg/kg, route oral; details: in vivo; outline: as §2
[6] = Volume of distribution at steady state in rat at 2 mg/kg, iv; assay type: ADME, organism-based; design: dose 2 mg/kg, route intravenous; details: in vivo, read-out: Vdss; outline: as §1
[7] = Inhibition of HCV NS3 protease; design: species or system Hepacivirus hominis
Outline: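 Genotype 1b NS3-NS4A (0.5 nM) with 5 μM fluorogenic depsipeptide substrate anthranilyl-DDIVPAbu[C(O)-O]AMY(3-NO2)-TW-OH in 50 mM Tris-HCl pH 8.0, 0.25 M sodium citrate, 0.01% dodecyl maltoside, 1 mM TCEP, 5% DMSO; 60-70 min at 23 °C, stopped with 1 M MES pH 5.8; product fluorescence read; IC50 from percent inhibition by nonlinear fit.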

Hepatitis C virus = test: Antiviral activity against HCV Con1 by cell based-luciferase reporter gene assay; assay type: functional, organism-based, Hepacivirus hominis
Outline: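 Bicistronic luciferase reporter replicon cells (Con1 genotype 1b NS2-NS5B) exposed to compound for 72 h; luciferase read with Bright-Glo substrate by luminescence. EC50 fitted by nonlinear regression.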

Compound	clearance [1]	AUC(0-inf) [2]	half-life [3]	bioavailability [4]	Cmax [5]	Vd [6]	IC50 [7]	EC50 (Hepatitis C virus)
C=C[C@@H]1C[C@]1(NC(=O)[C@@H]1C[C@@H](Oc2cc(-c3csc(NC(C)C)n3)nc3cc(OC)ccc23)CN1C(=O)[C@@H](NC(=O)OC1CCCC1)C(C)(C)C)C(=O)O	24 mL/min/kg	2.4 µM·h	2.6 h	54%	790 nM	3.7 L/kg	0.014 µM	0.045 µM
C=C[C@@H]1C[C@]1(NC(=O)[C@@H]1C[C@@H](Oc2cc(-c3csc(NC(C)C)n3)nc3cc(OC)ccc23)CN1C(=O)[C@@H](NC(=O)OC(C)(C)C)C(C)(C)C)C(=O)O							0.043 µM	
C=C[C@@H]1C[C@]1(NC(=O)[C@@H]1C[C@@H](Oc2cc(-c3csc(NC(C)C)n3)nc3c(C)c(OC)ccc23)CN1C(=O)[C@@H](NC(=O)OC1CCCC1)C(C)(C)C)C(=O)O							0.015 µM	0.04 µM
C=C[C@@H]1C[C@]1(NC(=O)[C@@H]1C[C@@H](Oc2cc(-c3csc(NC(C)=O)n3)nc3c(C)c(OC)ccc23)CN1C(=O)[C@@H](NC(=O)OC1CCCC1)C(C)(C)C)C(=O)O							0.008 µM	0.019 µM
C=C[C@@H]1C[C@]1(NC(=O)[C@@H]1C[C@@H](Oc2cc(-c3csc(NC(=O)CC)n3)nc3c(Cl)c(OC)ccc23)CN1C(=O)[C@@H](NC(=O)OC1CCCC1)C(C)(C)C)C(=O)O							0.007 µM	0.011 µM
C=C[C@@H]1C[C@]1(NC(=O)[C@@H]1C[C@@H](Oc2cc(-c3csc(NC(=O)CC)n3)nc3c(Br)c(OC)ccc23)CN1C(=O)[C@@H](NC(=O)OC1CCCC1)C(C)(C)C)C(=O)O							0.007 µM	0.005 µM
C=C[C@@H]1C[C@]1(NC(=O)[C@@H]1C[C@@H](Oc2cc(-c3csc(NC(=O)OC(C)C)n3)nc3c(Br)c(OC)ccc23)CN1C(=O)[C@@H](NC(=O)OC1CCCC1)C(C)(C)C)C(=O)O							0.006 µM	0.006 µM
C=C[C@@H]1C[C@]1(NC(=O)[C@@H]1C[C@@H](Oc2cc(-c3ccccc3)nc3cc(OC)ccc23)CN1C(=O)[C@@H](NC(=O)OC1CCCC1)C(C)(C)C)C(=O)O							0.014 µM	0.55 µM
C=C[C@@H]1C[C@]1(NC(=O)[C@@H]1C[C@@H](Oc2cc(-c3csc(NC(=O)C(C)C)n3)nc3c(Br)c(OC)ccc23)CN1C(=O)[C@@H](NC(=O)OC1CCCC1)C(C)(C)C)C(=O)O [FALDAPREVIR]							0.003 µM	0.003 µM

Continued by falling IC50 [7], values first:

clearance [1]	AUC(0-inf) [2]	half-life [3]	bioavailability [4]	Cmax [5]	Vd [6]	IC50 [7]	EC50 (Hepatitis C virus)	Compound
						0.32 µM		C=C[C@@H]1C[C@]1(NC(=O)[C@@H]1C[C@@H](Oc2cc(-c3csc(NC(C)C)n3)nc3cc(OC)ccc23)CN1C(=O)[C@@H](O)C(C)(C)C)C(=O)O
						0.018 µM	0.09 µM	C=C[C@@H]1C[C@]1(NC(=O)[C@@H]1C[C@@H](Oc2cc(-c3csc(NC(C)C)n3)nc3cc(OC)ccc23)CN1C(=O)[C@@H](NC(=O)OC1CCCCC1)C(C)(C)C)C(=O)O
14 mL/min/kg	2.8 µM·h	1.2 h	39%	1100 nM	0.83 L/kg	0.017 µM	0.068 µM	C=C[C@@H]1C[C@]1(NC(=O)[C@@H]1C[C@@H](Oc2cc(-c3csc(NC(=O)CC(C)(C)C)n3)nc3cc(OC)ccc23)CN1C(=O)[C@@H](NC(=O)OC1CCCC1)C(C)(C)C)C(=O)O
						0.012 µM	0.11 µM	C=C[C@@H]1C[C@]1(NC(=O)[C@@H]1C[C@@H](Oc2cc(-c3csc(NC(C)C)n3)nc3cc(OC)ccc23)CN1C(=O)[C@@H](NC(=O)OC1CCC1)C(C)(C)C)C(=O)O
15 mL/min/kg	3.5 µM·h	1.7 h	56%	820 nM	1.8 L/kg	0.01 µM	0.017 µM	C=C[C@@H]1C[C@]1(NC(=O)[C@@H]1C[C@@H](Oc2cc(-c3csc(NC(=O)CC)n3)nc3c(C)c(OC)ccc23)CN1C(=O)[C@@H](NC(=O)OC1CCCC1)C(C)(C)C)C(=O)O
						0.007 µM	0.036 µM	C=C[C@@H]1C[C@]1(NC(=O)[C@@H]1C[C@@H](Oc2cc(-c3csc(NC(=O)CC)n3)nc3c(F)c(OC)ccc23)CN1C(=O)[C@@H](NC(=O)OC1CCCC1)C(C)(C)C)C(=O)O
						0.006 µM	0.003 µM	C=C[C@@H]1C[C@]1(NC(=O)[C@@H]1C[C@@H](Oc2cc(-c3csc(NC(=O)OC)n3)nc3c(Br)c(OC)ccc23)CN1C(=O)[C@@H](NC(=O)OC1CCCC1)C(C)(C)C)C(=O)O
						0.005 µM	0.034 µM	C=C[C@@H]1C[C@]1(NC(=O)[C@@H]1C[C@@H](Oc2cc(-c3csc(NC(C)=O)n3)nc3cc(OC)ccc23)CN1C(=O)[C@@H](NC(=O)OC1CCCC1)C(C)(C)C)C(=O)O
						0.003 µM	0.002 µM	COc1ccc2c(O[C@@H]3C[C@H]4C(=O)N[C@]5(C(=O)O)C[C@H]5/C=C\CCCCC[C@H](NC(=O)OC5CCCC5)C(=O)N4C3)cc(-c3csc(NC(C)C)n3)nc2c1 [CILUPREVIR]
